Where two headings read alike, the source gives them in different places.
Key:
[1] = target: T1, Drosophila melanogaster HhC (Drosophila melanogaster, UniProt Q02936); conditions: read-out: KM as HhC substrate; cited from earlier work
T1 sequence (Q02936 258-471 limits assumed): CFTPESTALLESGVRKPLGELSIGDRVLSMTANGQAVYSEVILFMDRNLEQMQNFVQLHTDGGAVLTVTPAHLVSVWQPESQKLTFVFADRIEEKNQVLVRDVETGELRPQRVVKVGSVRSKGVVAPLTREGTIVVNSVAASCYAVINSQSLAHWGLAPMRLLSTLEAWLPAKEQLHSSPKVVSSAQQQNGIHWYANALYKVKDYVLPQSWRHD

[2] = target: T1, Drosophila melanogaster HhC; assay: Cholesterolysis kinetics; format: biochemical; conditions: C−H−Y
[3] = target: T2, HhC (Drosophila melanogaster, UniProt Q02936); format: binding; conditions: HhC 5 μM, tSP 10 μM, competitor 200 μM
T2 sequence (Q02936 258-471 limits assumed): T1 sequence (Q02936 258-471 limits assumed)
Method in brief: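 HhC at 5 μM with diazirine-bearing sterol probe tSP and 50 μM azide-linked fluorophore. Saturating cholesterol or test compound added as competitor. UV photolysis. Labeling read by SDS-PAGE with fluorescent gel imaging. Coomassie stain for total HhC.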

[4] = target: T2, HhC; assay: MS/MS mapping of tSP binding site on HhC/tSP adduct; conditions: product form of HhC, preliminary MS/MS

| kmax as HhC substrate ([2]; no inhibitor) [s⁻¹] | effect on active-site photolabeling of HhC by tSP [3] | difference in kmax/KM compared with cholesterol [2] [fold] | Km ([2]; read-out: KM as HhC substrate, no inhibitor) [µM] | site of probe attachment on HhC [4] | SMILES | Km [1] [µM] |
| --- | --- | --- | --- | --- | --- | --- |
| 0.0019 | competitively blocks | – | – | – | CC(C)CCC[C@@H](C)[C@H]1CC[C@H]2[C@@H]3CC=C4C[C@@H](O)CC[C@]4(C)[C@H]3CC[C@]12C [cholesterol] | 1.5 |
| 0.0042 | – | < 2 | 6.8 | EQLHSSPK (HhC residues 174−181) | C#CCCCCOC(=O)CC[C@@H](C)[C@H]1CCC2C3CC4(N=N4)[C@H]4C[C@@H](O)CC[C@]4(C)C3CC[C@@]21C (stereo partly shown) [tSP] | – |

From PMC9382716 (Biochemistry, 2021)
